# Screens as filed in PubChem.
# Dynein transport – blocks dynein driven cargo transport along microtubules; 220,000 compounds, 0.47% hits; AID 1381; z-score, hits read low; 3617.4 mouse cells, GR-EGFP nuclear translocation imaging; test concentration mostly 20 µM; stimulated with dexamethasone, 1 µM; active compounds read low;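 active means plate z-score of nuclear minus cytoplasmic receptor signal below a set negative limit, without overly bright fluorescence or cell loss, cut at about -3.5 in these data, passing the limit was not always enough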;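 further: z-score of nuclear minus cytoplasmic ring GR-EGFP intensity difference per well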
#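 medium = tetracycline-free induction medium containing charcoal-stripped FBS | also added = 1.0 µM final dexamethasone stimulus | schedule = 48 h induction, 1 h compound, 30 min dex at 37 °C | technique = fixed, Hoechst-stained cells imaged at 10x for EGFP | measure = GR-EGFP nuclear translocation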
# MT stabilizer – microtubule stabilizers in HeLa cells; HeLa tubulin immunostaining HCS, 24 h; share of cells brighter than vehicle mean+2SD; % tubulin-high responders, % at 10 µM; 200,000 compounds, 0.83% hits; AID 2205;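 active means plate Z-score above 3 for both tubulin-high and condensed-nucleus cell shares, with cell loss under 80%, at 10 µM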;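 further: anti alpha tubulin signal scored within the nucleus-defined area of each cell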
# bCat nuc transl – beta-catenin nuclear translocation modulation; HeLa beta-catenin nuclear translocation, immunofluorescence imaging; nuclear translocation activity, % at 5 µM; 190,000 compounds, 0.3% hits; AID 1665;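 active means nuclear translocation activity above 50% at 5 µM, with a well cell count of 50 or more; inconclusive means wells under 50 cells across six images, flagged as toxic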;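 further: per-cell ratio of nuclear to cytoplasmic median beta-catenin stain intensity; plate controls were DMSO negative control for no effect and GSK-3 inhibitor IX positive control for full effect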
#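 Test system: human HeLa cells, native beta-catenin. Compound dosing: 5 µM primary single dose, 0.1% DMSO, 0.02–20 µM confirmation series. Incubation: compound exposure 24 h at 37°C. Detection: beta-catenin immunostaining with DAPI counterstain, 20x imaging, 6 fields/well. Read-out basis: Nuclear/cytoplasmic beta-catenin signal ratio, % activation.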
# HSV replic up – increases HSV replication in cells. HSV replication augmentation in cells, fold increase. 220,000 compounds, 0.005% hits. maximum fold increase; in the data active means maximum fold increase above about 1.5; inconclusive means no clear call, values can overlap the other calls; tested in PC3 cells
# L major viab – Leishmania major promastigote growth inhibition | Leishmania major promastigotes, resazurin fluorescence viability | 200,000 compounds, 9% hits | inhibition, % at 10 µM; in the data active means inhibition above about 50%;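 further: promastigotes grown with compound for 44 hours at 28 °C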
# * marks the source's active call; other numbers are inactive results; i = inactive; ? = inconclusive; / = no result given. Most compounds without a hit are left out; they make up all but 8.9% or so of the library.
SMILES,Dynein transport,MT stabilizer,bCat nuc transl,HSV replic up,L major viab
CN(C)c1ccc(-c2nn3c(-c4ccc(Cl)cc4)nnc3s2)cc1,-0.161,2.0,2.6,i,-4.4
COCCn1c(SCC(=O)Nc2cc(C)cc(C)c2)nnc1C(C)C,-0.604,1.7,1.1,i,-5.9
Cc1ccc(C)c(N2CCN(C(=O)c3ccc(Cn4c(=S)[nH]c5ccc(N6CCOCC6)cc5c4=O)cc3)CC2)c1,-0.574,2.3,-1.9,i,98.5*
O=S(=O)(Nc1ccc(N=Nc2ccc(O)c3ccccc23)cc1)c1ccccc1,-0.753,5.8,0.3,i,85.9*
Cc1ccc(C)c(S(=O)(=O)Nc2ccc(S(=O)(=O)Nc3onc(C)c3C)cc2)c1,-0.742,3.0,-2.2,i,1.7
[O-][N+]1=C2CCC/C(=N\O)C2=NC12CCCCC2,/,/,0.1,i,/
CCOc1ccc(/C=N/OCC(=O)Nc2ccc3c(c2)OCO3)cc1,-0.332,6.0,0.1,i,-2.5
CCOC(=O)C1=C(c2ccccc2)N=c2s/c(=C\c3cccc(O)c3)c(=O)n2C1c1cccs1 (stereo not given),-0.354,2.5,-8.3,/,89.1*
COc1ccc(-c2nc(SCC(=O)Nc3nccs3)c(-c3ccc(Cl)cc3)[nH]2)cc1,-0.417,15.4*,-0.5,i,35.0
Cc1ccccc1-n1c(=O)[nH]c(=O)c2c(N)c(C(=O)c3ccc(Cl)cc3)sc21,-0.0869,4.0,-3.0,i,11.6
COc1cccc(-c2nnc(SCC(=O)OC(C)C)n2N)c1,-0.302,1.9,2.3,i,-7.3
COc1ccc(CC(=O)Nc2cccc(-c3nnc(-c4ccco4)o3)c2)cc1,-0.799,5.1,/,/,61.1*
Cc1[nH]c2ccc3ncccc3c2c1C,1.13,3.8,1.7,i,56.5*
COc1ccc(S(=O)(=O)Nc2c3ccccc3nc(=O)n2-c2ccccc2)cc1,-0.464,1.6,-1.8,i,-2.1
Cc1ccc(/C(N)=N/OC(=O)c2ccc(Cl)cc2Cl)cc1,2.46,2.8,3.1,i,84.6*
COc1ccc(NS(=O)(=O)c2cc(NC(=O)C3CC3)ccc2N2CCOCC2)cc1,-1.1,3.5,-4.1,i,11.7
CCN(CC)CC(=O)Nc1ccc2c(c1)Nc1ccccc1CC2,-0.897,31.3*,19.4,i,52.4*
CN(C)S(=O)(=O)c1ccc(C(=O)Nc2nnc(-c3cccs3)o2)cc1,1.09,2.9,-2.5,i,53.0*
CCOc1ccc(/C=N/Nc2nc(N3CCCC3)nc(N3CCCC3)n2)cc1OC,0.262,2.2,-1.0,/,13.8
CCOC(=O)c1c(NC(=O)CSc2nnc(-c3cccnc3)n2Cc2ccco2)sc(C)c1C,-0.899,5.4,-3.3,/,52.8*
C=CCNc1nc(N(c2ccccc2)c2ccccc2)nc(-n2ccnc2)n1,-0.162,3.1,-2.0,i,54.8*
N=c1c2c(-c3ccccc3)c(-c3ccccc3)n(Cc3ccco3)c2ncn1CCCn1ccnc1,-0.286,3.1,4.9,/,100.2*
COCC(C)n1c(SCc2ccc(OC)c(F)c2)nc2ccccc2c1=O (stereo not given),0.761,1.8,-1.9,i,100.3*
O=C(Cn1cnc([N+](=O)[O-])n1)N/N=C/c1ccc(O)cc1O,-0.579,2.5,1.1,i,-2.5
Cc1ccc(C(=O)c2cn(-c3ccc(F)c(Cl)c3)nn2)cc1,-0.482,1.5,/,i,-3.1
SMILES,Dynein transport,MT stabilizer,bCat nuc transl,HSV replic up,L major viab
Cc1ccccc1-n1nnnc1-c1ccccc1,0.366,6.0,-2.6,i,12.1
O=C(COC(=O)c1cccc(S(=O)(=O)N2CCc3ccccc32)c1)Nc1ncc(Cl)cc1Cl,-0.647,1.3,-0.2,i,60.2*
OCC1(CCc2ccccc2)CCN(Cc2ccccc2Cl)CC1,0.109,4.6,-1.9,i,57.2*
O=C(Oc1c(-c2ccccc2)oc2ccccc2c1=O)c1ccccc1,0.41,3.4,-1.5,/,-10.9
Cc1ccc(C)c(OCCCCCn2ccnc2)c1,-1.49,4.9,-1.0,i,100.2*
Cc1cc(OCCCCCn2ccnc2)cc(C)c1Cl,0.822,2.8,15.3,i,98.6*
CCOC(=O)c1sc(NC(=O)CN2C(=O)NC3(CCCCCCC3)C2=O)c(C(=O)OCC)c1C,2.11,/,-1.1,i,/
COCCn1c(SCC(=O)Nc2cccc(C)c2)nnc1C(C)C,1.27,5.6,-3.9,i,91.3*
O=[N+]([O-])c1cc(CSC2=NCCN2)ccc1O,-0.73,/,0.3,i,/
